Rows were chosen to be rich in hits. Some 2.1% of all compounds tested hit in one or more screens of this group.
KLF5 inhibitor – inhibitors of KLF5 expression; DLD-1 KLF5 promoter-luciferase reporter, luminescence; AID 1700; inhibition, % at 5 µM; 290,000 compounds, 0.23% hits;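 active = inhibition above a per-plate limit of that plate's mean compound inhibition plus 3 SD, cut at about 60% in these data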;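 note: higher means less KLF5 promoter-driven luciferase light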
Ba/F3 V617F tox – reduce viability of Ba/F3 cells dependent on JAK2V617F. 220,000 compounds, 1.1% hits. Ba/F3 EpoR-JAK2V617F viability, ATP luminescence. inhibition, % at 5.6 µM;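 active = inhibition above the campaign mean plus 3 SD over all tested compounds, cut at about 24% in these data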;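 note: cytokine-independent growth of Ba/F3 cells driven by EpoR plus mutant JAK2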
BaF3 tox – counter-screen for JAK2V617F inhibitors: parental Ba/F3 viability inhibitors; CellTiter-Glo ATP luminescence; inhibition, % at 5.6 µM; 220,000 compounds, 1.1% hits;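 active = inhibition above a per-campaign cutoff, the mean inhibition of all tested compounds plus 3 SD, cut at about 27% in these data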
IEC-6 cytotox – IEC-6 cytotoxicity, counter-screen for KLF5 inhibitors; luminescence viability; inhibition, % at 5 µM; 290,000 compounds, 0.78% hits; AID 1825; in the data active = inhibition above about 22%
bCat nuc transl – beta-catenin nuclear translocation modulation. HeLa beta-catenin nuclear translocation, immunofluorescence imaging. nuclear translocation activity, % at 5 µM. 190,000 compounds, 0.3% hits;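 active = nuclear translocation activity above 50% at 5 µM, with a well cell count of 50 or more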;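 note: per-cell ratio of nuclear to cytoplasmic median beta-catenin stain intensity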
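System: Human HeLa cells, endogenous beta-catenin | Compound dosing: 5 µM primary, 0.02–20 µM confirmation | Timing: 24 h compound exposure at 37°C, 5% CO2 | Measured by: Fluorescence imaging of beta-catenin antibody stain plus DAPI | Read-out basis: % activation of per-cell nuclear versus cytoplasmic median beta-catenin signal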
MT stabilize HCS – stabilizes microtubules in HeLa cells | HeLa tubulin immunostaining HCS, 24 h; share of cells brighter than vehicle mean+2SD | % tubulin-high responders, % at 10 µM | 200,000 compounds, 0.83% hits;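 active = plate Z-score above 3 for both tubulin-high and condensed-nucleus cell shares, with cell loss under 80%, at 10 µM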;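 note: anti alpha tubulin signal scored within the nucleus-defined area of each cell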
Large screens that a line does not name were inactive.

COc1ccc(/C=N/n2c(SC)nnc2-c2ccccc2)c(OC)c1OC	Ba/F3 V617F tox 86, BaF3 tox 79, IEC-6 cytotox 68, bCat nuc transl 92
COc1cc(/C=N/NC(=O)CCN2CCN(C)CC2)cc2c1OCO2	none (no result: Ba/F3 V617F tox, BaF3 tox, bCat nuc transl, MT stabilize HCS)
CCOc1ccc2c(c1)c(N=NC(=N)N)c(O)n2C	Ba/F3 V617F tox 44, BaF3 tox 69
CCSC1=C(C#N)C(c2ccccc2OC)CC(=O)N1 (centres undefined)	none
CCN(CC)CC(=O)Nc1ccc2c(c1)Nc1ccccc1CC2	MT stabilize HCS 31
Cc1ccc(OC(C)C(=O)N=Nc2c(O)[nH]c3ccc([N+](=O)[O-])cc23)cc1 (centres undefined)	MT stabilize HCS 16
O=C(N/N=C/C(Br)=C/c1ccccc1)c1ccncc1	none (no result: MT stabilize HCS)
CC(Oc1ccc(Cl)cc1)C(=O)NCCN1C(=O)S/C(=C\c2cccnc2)C1=O (centres undefined)	none
CC(=O)c1cc(C(=O)N2CCc3c([nH]c4ccccc34)C2C2CCCCC2)[nH]n1 (centres undefined)	none
CC(=O)Cn1ncc(Br)c(Br)c1=O	IEC-6 cytotox 102
c1ccc(C[C@H]2CN=C(Nc3ccccc3)N2CCCC2CCCC2)cc1	none (no result: Ba/F3 V617F tox, BaF3 tox, bCat nuc transl, MT stabilize HCS)
CC(C)(C)C(=O)/C(=C\c1ccc([N+](=O)[O-])cc1)n1cncn1	Ba/F3 V617F tox 97, BaF3 tox 90, IEC-6 cytotox 23
CN(C(=O)CNC(=O)c1ccc(Br)o1)C1CCCCC1	none (no result: Ba/F3 V617F tox, BaF3 tox, bCat nuc transl, MT stabilize HCS)
NC(=S)N/N=C/c1cccc(O)c1O	none
Cn1cc(/C=N/n2cnc3scc(-c4ccc(Cl)cc4)c3c2=O)c2ccccc21	IEC-6 cytotox 22, bCat nuc transl 187
O=[N+]([O-])c1ccc(-c2ccc(/C=N/Nc3nc(N4CCCC4)nc(N4CCCC4)n3)o2)cc1	MT stabilize HCS 34.7
NC(=O)c1cc2ccccc2o/c1=N/NC(=O)c1cccc(Cl)c1	none (no result: Ba/F3 V617F tox, BaF3 tox, bCat nuc transl, MT stabilize HCS)
CCOC(=O)Cc1ccc(NC(=O)c2ccc([N+](=O)[O-])cc2)cc1	BaF3 tox 33
COc1ccc(-c2nn(-c3ccccc3)cc2C(=O)NC(=S)NNC(=O)c2ccncc2)cc1	IEC-6 cytotox 25
Nc1nc(CN2CCCCCC2)nc(Nc2ccccc2)n1	none
Cc1ccc(C2CC(=O)Nc3cc4c(cc32)OCCO4)s1 (centres undefined)	none (no result: bCat nuc transl)
CCOc1ccccc1C1CC(=O)NC2=C1C(=O)CCC2 (centres undefined)	MT stabilize HCS 58
COc1ccc(/C=N/n2c(SC)nnc2-c2ccccc2)cc1C	MT stabilize HCS 27
CCCNc1nc2c(c(=O)n(C)c(=O)n2C)n1Cc1ccc(F)cc1	BaF3 tox 36
COCCCN1C(=O)c2[nH]nc(-c3ccccc3O)c2C1c1cccc(Cl)c1 (centres undefined)	MT stabilize HCS 36
COc1ccc(C(CNC(=O)c2cccc(S(=O)(=O)NCc3ccccc3)c2)N(C)C)cc1 (centres undefined)	none (no result: Ba/F3 V617F tox, BaF3 tox, bCat nuc transl, MT stabilize HCS)
C#CC[N+](C)(C)CCCCCCCCCC	Ba/F3 V617F tox 79, BaF3 tox 79
S=c1[nH]nc(-c2cccc3ccccc23)n1-c1cccnc1	Ba/F3 V617F tox 52, BaF3 tox 50 (no result: MT stabilize HCS)
O=C(CSc1nnc(-c2ccc(C(F)(F)F)cn2)s1)c1ccccc1	none (no result: MT stabilize HCS)
O=C(Nc1cc(S(=O)(=O)N2CCCCC2)ccc1O)c1ccccc1NS(=O)(=O)c1ccc(F)cc1	none
O=C(/C(=C\c1ccccc1)c1nc2ccccc2[nH]1)c1ccc(Cl)cc1	MT stabilize HCS 22
Cc1csc(NC(=O)CSc2nnc3c4ccccc4nc(C(C)(C)C)n23)n1	bCat nuc transl 58.5, MT stabilize HCS 46.3
COc1ccccc1NCC(=O)n1nc(C)cc1C	none
Cc1ccc(CNC(=O)C2CC(c3ccccc3F)=NO2)cc1 (centres undefined)	none (no result: KLF5 inhibitor, Ba/F3 V617F tox, BaF3 tox, IEC-6 cytotox, MT stabilize HCS)
COc1ccc(Cn2cc(C(=O)c3ccccc3)c(=O)c3cc(OC)ccc32)cc1	none
COc1ccc(C(=O)C(CCCCC(CN(C)C)C(=O)c2ccc(OC)cc2)CN(C)C)cc1 (centres undefined)	none
CCc1n(CC(O)COCc2ccccc2)c2ccccc2[n+]1C (centres undefined)	Ba/F3 V617F tox 38, BaF3 tox 49
O=S(=O)(c1ccc(Cl)cc1)N1c2ccccc2Oc2nc3ccccc3nc21	MT stabilize HCS 24.5
COc1ccc(/C=N/NC(=O)c2cccc([N+](=O)[O-])c2)cc1OC(=O)c1ccccc1	MT stabilize HCS 41.3
O=C(O)CCC(=O)NNc1ncnc2ccccc12	none
CCOc1ccc2nc(COC(=O)c3cccc([N+](=O)[O-])c3)c(C(C)=O)[n+]([O-])c2c1	none (no result: MT stabilize HCS)
c1ccc(CCNc2ncnc3ccccc23)cc1	Ba/F3 V617F tox 65, BaF3 tox 68
CCOCCCNC(=O)CN1C(=O)c2ccccc2Sc2ncccc21	none (no result: Ba/F3 V617F tox, BaF3 tox, bCat nuc transl, MT stabilize HCS)
O=C(O)CSCCC(=O)Nc1ccc(F)cc1	none
COc1nc(OC)nc(Oc2ccc(Cl)cc2[N+](=O)[O-])n1	none
Nc1nc(CCl)nc(Nc2ccccc2)n1	none
O=C(C1CCN(S(=O)(=O)c2ccc(F)cc2)CC1)N1CC=C(c2ccccc2)CC1	none
NC1=NC2(CCCCC2)N(c2cccc(Cl)c2)C(N)=N1	Ba/F3 V617F tox 68, BaF3 tox 70 (no result: bCat nuc transl)
Cc1ccc(NC(=O)COC(=O)C2CC3C=CC2C3)cc1S(=O)(=O)N1CCCCC1 (centres undefined)	none
COc1ccc(C(=O)NC2CCSc3ccccc32)cc1F (centres undefined)	none (no result: Ba/F3 V617F tox, BaF3 tox, bCat nuc transl, MT stabilize HCS)
COc1ccccc1NS(=O)(=O)c1cccs1	none
COc1ccc(NC(=O)CCC(=O)c2cccs2)cc1S(=O)(=O)Nc1ccc(Cl)cc1	MT stabilize HCS 17
COc1ccc(/C=N/NC(N)=S)cc1OC(=O)c1ccccc1	MT stabilize HCS 37.5
O=C1c2ccccc2CN1CCSC(=S)N1CCOCC1	none
O=C(N/N=C/c1c[nH]c2ccccc12)c1cc(-c2ccc3ccccc3c2)n[nH]1	bCat nuc transl 80, MT stabilize HCS 26
COc1ccc(-c2n(CC(=O)OC3CC(C)CCC3C(C)C)c3ccccc3[n+]2C)cc1 (centres undefined)	Ba/F3 V617F tox 100, BaF3 tox 89
C=C(C)CSc1nc2ccccc2[nH]1	BaF3 tox 89
OC(CNc1ccccc1)COc1ccc(OCC(O)CNc2ccccc2)cc1 (centres undefined)	Ba/F3 V617F tox 24, BaF3 tox 34
Brc1ccc2ncnc(NCc3ccccc3)c2c1	none
O=C(N/N=C/c1c[nH]c2ccccc12)c1cc(-c2cccc3ccccc23)n[nH]1	MT stabilize HCS 27
Cc1nn(Cc2ccc(C(=O)Nc3nccs3)cc2)c(C)c1Cl	Ba/F3 V617F tox 39, BaF3 tox 43
CN(CC1COc2ccccc2O1)C(=S)Nc1ccccc1 (centres undefined)	BaF3 tox 27.5 (no result: bCat nuc transl)
